The record followed here is PubChem BioAssay.

Activity calls are given as the source filed them.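 The calls were made as follows, unless noted: active = viability loss from added drug above about 55%, and viability with drug at most 40%, in both replicates (limit read from the data, passing the limit was not always enough); inconclusive = both conditions met in only one replicate; inactive = neither replicate meets both conditions.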

Test [1] in a line: Her2 expression decrease, cell viability multiplex – SKBR3 breast tumor cells, AlphaScreen, ATP viability, primary screen (AID 461;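 active = Her2 level under about 52% in both replicate screens, with viability over 70% of control, limit read from the data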;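 as to Her2 level: lower value means less Her2 protein in the cells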;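 as to viability: percent of carrier control wells set as 100% viability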). Particulars: SKBR3 Her2 protein level, 18-24 h, measured here: SKBR3 viability, ATP luminescence, at 10 µM. Background: Alpha assays give light when donor and acceptor beads are brought close together.
The target in test [2] is Receptor tyrosine-protein kinase erbB-2 (Homo sapiens) (UniProt P04626). Described as above. The note with it: 18-24 h, at 10 µM, stronger effect = lower value.
A short description of test [3]: reduced viability of SK-BR-3 breast cancer cells – cell-based, 24 h, human, pilot screen (AID 572;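 active = viability at or below 10% of carrier control in both of two separate runs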;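 also: compound exposure lasted between 18 and 24 h rather than exactly 24 h; 100% = carrier-treated control wells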). Particulars: SK-BR-3 viability, CellTiter-Glo luminescence, at 10 µM, stronger effect = lower value.
A short description of test [4]: HUVEC growth inhibition – cell-based, human, primary screen (AID 575;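 active = viability at or below 30% in both replicate assays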;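 also: 100% = median of untreated cell wells with 0.1% DMSO on each plate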). Particulars: HUVEC proliferation, CellTiter-Glo luminescence, 72 h; at 10 µM; stronger effect = lower value. Summed up: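 material = primary HUVEC, no more than 12 passages | input = 1250 cells per well | controls = vehicle and MePR control wells | measured by = CTG luminescence | times = 72 h compound incubation | format = collagen-coated 384-well format | read-out = % viability vs DMSO wells | doses = single 10 µM dose, 0.1% DMSO, from 5x medium stock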
In general terms: In ATP-based viability assays light output follows the ATP content of the culture.

A short description of test [5]: H69AR cell proliferation blockers – human, duplicate replicates, primary screen (AID 580;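 active = viability at or under a set limit in both replicates, limit being median viability minus 3 SD, cut at about 48% in these data, passing the limit was not always enough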;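 also: 100% = mean luminescence of untreated wells and 0% = no signal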). The note with it: H69AR lung tumor cells viability, ATP luminescence, 72 h; at 10 µM; stronger effect = lower value.
The nature of test [6]: MRP1 drug-resistance reversers in H69AR cells – cell-based, doxorubicin co-treatment, pilot screen (AID 601). Particulars: CellTiter-Glo, 72 h, at 10 µM; for differential viability (reversal): stronger effect = higher value.
Test [7] in a line: yeast transport mutant growth inhibition pilot in 384-well plates, post-Golgi transport modulator project (AID 636; in the data active = inhibition above about 31%). Particulars: absorbance 615 nm, about 18 h, stronger effect = higher value.
Test [8] can be described thus: growth suppression of yeast trafficking mutant, preliminary HTS, modulators of trafficking downstream of Golgi apparatus project, 1536-format plate, OD 615 nm (AID 637; in the data active = inhibition above about 30%). Particulars: yeast transport mutant growth, absorbance 615 nm, 18 h; stronger effect = higher value.
The mark [9] stands for this setting: H69AR cells + 2 uM doxorubicin, measured here: viability with 2 uM doxorubicin, stronger effect = lower value.
Where [10] appears, read: H69AR cells, compound alone cytotoxicity.

Chain of Receptor tyrosine-protein kinase erbB-2 (Homo sapiens) (P04626 whole entry, looked up): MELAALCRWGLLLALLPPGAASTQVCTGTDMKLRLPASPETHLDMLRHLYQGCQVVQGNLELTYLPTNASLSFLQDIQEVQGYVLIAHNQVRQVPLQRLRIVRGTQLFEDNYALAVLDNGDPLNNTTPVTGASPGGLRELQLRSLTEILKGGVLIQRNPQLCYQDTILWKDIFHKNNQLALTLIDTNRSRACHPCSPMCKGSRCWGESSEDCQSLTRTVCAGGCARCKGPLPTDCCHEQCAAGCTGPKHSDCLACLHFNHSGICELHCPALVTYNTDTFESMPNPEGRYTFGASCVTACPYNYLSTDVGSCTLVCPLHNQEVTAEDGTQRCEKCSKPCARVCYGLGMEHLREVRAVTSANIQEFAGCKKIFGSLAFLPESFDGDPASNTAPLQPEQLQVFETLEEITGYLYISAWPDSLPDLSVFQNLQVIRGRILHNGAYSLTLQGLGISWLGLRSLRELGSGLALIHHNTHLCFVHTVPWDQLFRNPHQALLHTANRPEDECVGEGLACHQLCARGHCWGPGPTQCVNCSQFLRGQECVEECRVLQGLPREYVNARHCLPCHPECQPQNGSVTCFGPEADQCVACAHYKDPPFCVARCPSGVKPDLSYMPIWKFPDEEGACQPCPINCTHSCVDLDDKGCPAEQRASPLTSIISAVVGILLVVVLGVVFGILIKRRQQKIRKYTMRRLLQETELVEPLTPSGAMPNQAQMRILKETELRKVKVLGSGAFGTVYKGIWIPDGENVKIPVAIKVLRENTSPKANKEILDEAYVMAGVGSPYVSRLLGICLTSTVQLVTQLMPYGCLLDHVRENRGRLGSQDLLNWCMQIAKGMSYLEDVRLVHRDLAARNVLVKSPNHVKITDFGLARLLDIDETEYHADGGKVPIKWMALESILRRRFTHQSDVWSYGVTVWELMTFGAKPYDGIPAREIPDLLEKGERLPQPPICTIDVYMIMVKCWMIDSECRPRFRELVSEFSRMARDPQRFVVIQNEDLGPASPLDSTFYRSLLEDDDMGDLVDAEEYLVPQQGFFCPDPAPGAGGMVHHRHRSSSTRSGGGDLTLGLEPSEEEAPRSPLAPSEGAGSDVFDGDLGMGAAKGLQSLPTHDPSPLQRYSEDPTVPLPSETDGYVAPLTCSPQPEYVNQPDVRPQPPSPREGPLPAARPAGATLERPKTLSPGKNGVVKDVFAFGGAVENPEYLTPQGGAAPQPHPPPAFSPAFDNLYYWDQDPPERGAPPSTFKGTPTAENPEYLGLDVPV

Take `COCCn1c(CN2CCN(c3ccccc3F)CC2)nc2c1c(=O)n(C)c(=O)n2C`: the viability in test [1] was 105%; in test [3] it was 105% (inactive); in test [4], 84.5% (inactive); in test [5], 95.8% (inactive); in test [6] (setting [9]) it was 95.6%; in test [6] (setting [10]) it was 95.8%. Besides, in test [2], the Her2 level was 138% (inactive). Further, the differential viability (reversal) in test [6] (H69AR cells + 2 uM doxorubicin) was 0.255% (inactive). The inhibition is -1.2% (inactive) in test [7] and 1.5% (inactive) in test [8].
Consider `CCOC(=O)Cc1csc(NC(=O)CSc2nnc(C(C)C)n2CC)n1`, for which the viability is 126% in test [1]; 126% (inactive) in test [3]; 88% (inactive) in test [4]; 89.8% (inactive) in test [5]; 88.2% in test [6] (setting [9]); 89.8% in test [6] (setting [10]). The Her2 level in test [2] was 86% (inactive). Further, in test [6] (H69AR cells + 2 uM doxorubicin), the differential viability (reversal) is 1.63% (inactive). Also, the values for the inhibition in test [7] and in test [8] were -6.13% (inactive) and 1.59% (inactive), respectively.
On to `Cc1nc(-c2cccc(-c3noc(C)n3)c2)no1`, for which the viability in test [1] is 87.5%; in test [3], 87.5% (inactive); in test [4] it was 86.1% (inactive); in test [5], 102% (inactive); in test [6] (setting [9]) it was 95.8%; in test [6] (setting [10]), 102%. In addition, the Her2 level in test [2] was 99% (inactive). Further, in test [6] (H69AR cells + 2 uM doxorubicin), the differential viability (reversal) was 5.99% (inactive). Further, the inhibition in test [7] was -5.54% (inactive); in test [8] it was -1.48% (inactive).
Regarding `COC(=O)CSc1nc2sc3c(c2c(=O)n1C1CCCCC1)CCN(C)C3`, the viability in test [1] is 102%; in test [3] it was 102% (inactive); in test [4], 84.7% (inactive); in test [5], 95% (inactive); in test [6] (setting [9]) it was 92.1%; in test [6] (setting [10]), 95%. In test [2], the Her2 level was 75.5% (inactive). Moreover, the differential viability (reversal) in test [6] (H69AR cells + 2 uM doxorubicin) is 2.91% (inactive). The inhibition is -5.66% (inactive) in test [7] and 1.83% (inactive) in test [8].
For the molecule `CS(=O)(=O)N1CCc2cc(C(=O)N3CCCCC3)ccc21`, the viability is 89.5% in test [1]; 89.5% (inactive) in test [3]; 99.8% (inactive) in test [4]; 96.6% (inactive) in test [5]; 88.5% in test [6] (setting [9]); 96.6% in test [6] (setting [10]). The Her2 level in test [2] was 89% (inactive). Besides, the differential viability (reversal) in test [6] (H69AR cells + 2 uM doxorubicin) is 8.06% (inactive). Further, the inhibition is -3.42% (inactive) in test [7] and 1.75% (inactive) in test [8].
In the case of `Cc1ccccc1N1CC(c2nc3ccccc3[nH]2)CC1=O` (stereo not given), the viability was 102% in test [1]; 102% (inactive) in test [3]; 87.7% (inactive) in test [4]; 96.1% (inactive) in test [5]; 96.7% in test [6] (setting [9]); 96.1% in test [6] (setting [10]). Further, the Her2 level in test [2] is 91.5% (inactive). For the same molecule, the differential viability (reversal) in test [6] (H69AR cells + 2 uM doxorubicin) is -0.615% (inactive). In addition, the inhibition in test [7] is -0.92% (inactive); in test [8], -5.71% (inactive).
Consider `CC(C)(C)c1ccc2c(c1)OCC(C(=O)O)O2` (stereo not given), for which the viability in test [1] is 99.5%; in test [3], 99.5% (inactive); in test [4], 99.3% (inactive); in test [5], 106% (inactive); in test [6] (setting [9]), 96.3%; in test [6] (setting [10]), 106%. Besides, in test [2], the Her2 level is 106% (inactive). Further, in test [6] (H69AR cells + 2 uM doxorubicin), the differential viability (reversal) was 9.5% (inactive). The inhibition was 0.55% (inactive) in test [7] and -3.65% (inactive) in test [8].
On to `Cc1sc2nc(SCC(=O)NCc3ccco3)n(CCc3ccccc3)c(=O)c2c1C`, for which the viability in test [1] was 102%; in test [3] it was 102% (inactive); in test [4], 58.3% (inactive); in test [5] it was 40% (active); in test [6] (setting [9]), 54.2%; in test [6] (setting [10]) it was 40%. Also, the Her2 level in test [2] was 86.5% (inactive). In addition, in test [6] (H69AR cells + 2 uM doxorubicin), the differential viability (reversal) is -14.2% (inactive). In addition, the values for the inhibition in test [7] and in test [8] were -6.27% (inactive) and 0.82% (inactive), respectively.
Take `Cc1ccc(CNC(=O)CCCn2c(=O)c3ccccc3n(CC(=O)NCc3ccco3)c2=O)cc1`: the viability in test [1] was 90.5%; in test [3], 90.5% (inactive); in test [4], 104% (inactive); in test [5], 89.6% (inactive); in test [6] (setting [9]) it was 91%; in test [6] (setting [10]) it was 89.6%. In addition, the Her2 level in test [2] was 144% (inactive). Moreover, the differential viability (reversal) in test [6] (H69AR cells + 2 uM doxorubicin) was -1.43% (inactive). The inhibition is 2.76% (inactive) in test [7] and 12.6% (inactive) in test [8].
`CCOC(=O)CCNC(=O)Nc1ccc2nc(C)n(Cc3ccccc3Cl)c(=O)c2c1`: the viability is 87% in test [1]; 87% (inactive) in test [3]; 92.9% (inactive) in test [4]; 94.9% (inactive) in test [5]; 87% in test [6] (setting [9]); 94.9% in test [6] (setting [10]). Besides, the Her2 level in test [2] was 110% (inactive). Moreover, the differential viability (reversal) in test [6] (H69AR cells + 2 uM doxorubicin) is 7.92% (inactive). Besides, the inhibition is -0.92% (inactive) in test [7] and 1.67% (inactive) in test [8].
Regarding `CNc1ccc(C(O)(C(F)(F)F)C(F)(F)F)cc1C(O)(C(F)(F)F)C(F)(F)F`, the viability in test [1] is 98%; in test [3] it was 98% (inactive); in test [4], 76.8% (inactive); in test [5], 80.7% (inactive); in test [6] (setting [9]), 84%; in test [6] (setting [10]) it was 80.7%. Further, the Her2 level in test [2] is 73% (inactive). For the same molecule, the differential viability (reversal) in test [6] (H69AR cells + 2 uM doxorubicin) is -3.27% (inactive). The inhibition in test [7] was -5.33% (inactive); in test [8], 5.25% (inactive).
`COc1cccc(C(=O)Nc2ccc(NC(C)=O)cn2)c1`: the viability in test [1] is 98%; in test [3], 98% (inactive); in test [4], 92.4% (inactive); in test [5] it was 106% (inactive); in test [6] (setting [9]), 93.2%; in test [6] (setting [10]), 106%. Moreover, the Her2 level in test [2] is 76% (inactive). Moreover, the differential viability (reversal) in test [6] (H69AR cells + 2 uM doxorubicin) was 12.5% (inactive). The inhibition in test [7] was -5.27% (inactive); in test [8] it was -4.92% (inactive).
As to `Cc1ccc(-c2nc(N)n(C(=O)c3cccnc3)n2)cc1`, the viability in test [1] is 86.5%; in test [3] it was 86.5% (inactive); in test [4], 95.1% (inactive); in test [5], 105% (inactive); in test [6] (setting [9]), 85.7%; in test [6] (setting [10]) it was 105%. Also, the Her2 level in test [2] was 87.5% (inactive). For the same molecule, in test [6] (H69AR cells + 2 uM doxorubicin), the differential viability (reversal) is 19.1% (inactive). For the same molecule, the inhibition was -3.08% (inactive) in test [7] and 0.33% (inactive) in test [8].
For the molecule `CC(C)(C)n1nnnc1C(c1cccs1)N1CCN(Cc2ccccc2)CC1` (stereo not given), the viability in test [1] is 90%; in test [3], 90% (inactive); in test [4], 86% (inactive); in test [5], 84.3% (inactive); in test [6] (setting [9]), 83.6%; in test [6] (setting [10]), 84.3%. The Her2 level in test [2] is 98.5% (inactive). Besides, the differential viability (reversal) in test [6] (H69AR cells + 2 uM doxorubicin) was 0.73% (inactive). Moreover, the inhibition in test [7] is -4.16% (inactive); in test [8] it was -2.86% (inactive).
Turning to `COc1cccc(OC)c1C(=O)N1CCOCC1`, the viability is 100% in test [1]; 100% (inactive) in test [3]; 92.1% (inactive) in test [4]; 100% (inactive) in test [5]; 85.1% in test [6] (setting [9]); 100% in test [6] (setting [10]). The Her2 level in test [2] is 87.5% (inactive). Moreover, in test [6] (H69AR cells + 2 uM doxorubicin), the differential viability (reversal) is 15% (inactive). Further, the values for the inhibition in test [7] and in test [8] were -1.84% (inactive) and -0.81% (inactive), respectively.
With `C=CCn1c(COc2cccc(C)c2)nnc1SCC(=O)NC(=O)NCc1ccco1`, the viability was 108% in test [1]; 108% (inactive) in test [3]; 78.4% (inactive) in test [4]; 78.2% (inactive) in test [5]; 81.3% in test [6] (setting [9]); 78.2% in test [6] (setting [10]). In test [2], the Her2 level is 95% (inactive). Further, in test [6] (H69AR cells + 2 uM doxorubicin), the differential viability (reversal) is -3.14% (inactive). Also, the inhibition is -5.07% (inactive) in test [7] and -0.48% (inactive) in test [8].

The viability is a read-out of living cells in per cent, often relative to untreated cells. For orientation: inhibition means the change of the read-out against control, counted positive when it falls.
